The list is not random: actives were taken first. Their share in the collection is about 4%.
TAAR1 antagonist: antagonists of human TAAR1. Q96RJ0. CHO RD-HGA16 TAAR1, Fluo-8 calcium fluorescence, antagonist. inhibition, % at 3 µM. 360,000 compounds, 1.5% hits;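 active = inhibition above a per-plate cutoff, the mean inhibition of test compounds on that plate plus 3 SD, cut at about 49% in these data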;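 note: 0% = DMSO plus EC80 beta-PEA response and 100% = DMSO alone without agonist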
Target sequence (Q96RJ0 whole entry, looked up): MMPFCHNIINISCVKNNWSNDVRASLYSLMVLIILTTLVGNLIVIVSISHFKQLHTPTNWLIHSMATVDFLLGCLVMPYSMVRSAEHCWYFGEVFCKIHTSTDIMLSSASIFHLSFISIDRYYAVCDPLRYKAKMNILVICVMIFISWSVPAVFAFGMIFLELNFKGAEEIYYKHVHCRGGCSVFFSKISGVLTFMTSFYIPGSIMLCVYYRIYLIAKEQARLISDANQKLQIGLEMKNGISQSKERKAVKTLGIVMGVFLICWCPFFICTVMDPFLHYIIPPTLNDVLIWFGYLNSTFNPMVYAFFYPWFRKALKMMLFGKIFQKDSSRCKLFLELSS
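Test system: CHO RD-HGA16 cells bearing hTAAR1 | Reagent: β-PEA, EC80 | Compound dosing: 3 µM, single point | Schedule: Dye loading 75 min at 37 °C, then 30 min room temperature | Signal: Calcium fluorescence with Fluo-8 | Evaluation: Percent inhibition of PEA-evoked calcium signal, max/basal emission ratio | Control set: DMSO-only wells and EC80 β-PEA-stimulated wells | Repeats: Singlicate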
TAAR1 agonist: agonists of human TAAR1; Q96RJ0; CHO RD-HGA16 TAAR1, Fluo-8 calcium fluorescence; vehicle wells 0%, saturating PEA agonist 100%; 360,000 compounds, 0.99% hits; activation, % at 3 µM; AID 624467;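 active = activation above the mean activation of all test compounds in the run plus 3 SD, cut at about 38% in these data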
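test system = CHO RD-HGA16 cells carrying human TAAR1 plus Gα16 | schedule = 17-24 h seeding, 75 min 37 °C dye, 30 min RT | compound dosing = 3 µM single concentration | control set = DMSO and PEA EC100 | replicates = n 1 | signal = Fluo-8 fluorescence, 5 s baseline then 140 s kinetic read | measure = percent activation vs PEA EC100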
CHO parental Ca: counter-screen for OX1R antagonists: effect in parental CHO cells; parental CHO-K1, ATP-induced calcium, Fluo-8 fluorescence; inhibition, % at 5.6 µM; 330,000 compounds, 0.63% hits;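 active = inhibition above that plate's mean sample inhibition plus 3 SD, cut at about 26% in these data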;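 note: 0% = ATP-challenged DMSO wells and 100% = DMSO wells without ATP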
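Test system: parental CHO cells; detection: calcium-sensitive Fluo-8 fluorescence; evaluation: percent inhibition of calcium signal; also added: ATP as calcium-mobilizing challenge; repeats: one well per compound; control set: ATP-challenged DMSO wells low, unchallenged DMSO wells high; compound: single nominal dose of 5.6 µM per compound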
OX1R antag-1: human HCRTR1 antagonism; O43613; CHO/OX1R cells, Fluo-8 calcium fluorescence, orexin A; inhibition, % at 5 µM; 330,000 compounds, 0.43% hits;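 active = inhibition above its plate's threshold, mean inhibition of all tested compounds on the plate plus 3 SD, cut at about 37% in these data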;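 note: 0% = orexin A challenge wells and 100% = SB-334867-A antagonist wells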
OX1R antag-2: OX1R (human) antagonism. OX1R-expressing cells, FRET antagonist read-out. O43613. 330,000 compounds, 1.8% hits. inhibition, % at 6.6 µM; in the data active = inhibition mostly above about 38%, no sharp cut-off; inactive = mostly below about 40%;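 note: 0% = agonist challenge alone and 100% = reference antagonist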
NTR1 agonist: NTR1 (human) agonism. NTR1-U2OS beta-arrestin-GFP spot imaging, agonist mode. activation, % at 20 µM. 330,000 compounds, 0.17% hits;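 active = activation at or above 40% of the spot to cytoplasm intensity ratio, with at least 20 cells analyzed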;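 note: 0% = DMSO without peptide and 100% = 100 nM NTR1 peptide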
Target sequence (P30989 whole entry, looked up): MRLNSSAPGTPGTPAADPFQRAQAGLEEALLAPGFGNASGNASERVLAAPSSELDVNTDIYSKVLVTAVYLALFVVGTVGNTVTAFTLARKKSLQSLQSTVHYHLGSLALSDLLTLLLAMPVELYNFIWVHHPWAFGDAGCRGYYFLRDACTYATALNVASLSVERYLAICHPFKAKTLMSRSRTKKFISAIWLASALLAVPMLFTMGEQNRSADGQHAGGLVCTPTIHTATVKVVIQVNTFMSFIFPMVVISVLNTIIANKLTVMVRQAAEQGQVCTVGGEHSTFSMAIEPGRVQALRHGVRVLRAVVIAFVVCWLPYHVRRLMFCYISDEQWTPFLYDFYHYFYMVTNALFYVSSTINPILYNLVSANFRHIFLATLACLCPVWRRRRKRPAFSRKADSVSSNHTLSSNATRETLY
nonsel antag count: nonselective antagonist in TAAR1 antagonist counter-screen; inhibition, % at 3 µM; counterscreen cell line, calcium fluorescence, antagonist mode; AID 651780; shares compounds with TAAR1 antagonist; 2,400 compounds, 77% hits; in the data active = inhibition above about 22%;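 note: CHO-Ga16 host cells stimulated with ATP at an EC80 level; 0% = agonist EC80 plus vehicle and 100% = vehicle without agonist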
TAAR1 ant conf: confirmation of human TAAR1 antagonists; shares compounds with TAAR1 antagonist; TAAR1-expressing cells, fluorescence antagonist read-out; inhibition, % at 3 µM; 2,400 compounds, 40% hits; AID 651785; in the data active = inhibition above about 49%;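 note: CHO-Ga16 host cells challenged with agonist PEA near its EC80; 0% = agonist at EC80 plus vehicle and 100% = vehicle with no agonist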
Ga16 nonsel ag: nonselective Ga16 agonist in TAAR1 antagonist counter-screen; AID 651953; shares compounds with TAAR1 antagonist; Ga16-expressing cells, calcium fluorescence, agonist counterscreen; activation, % at 3 µM; 2,400 compounds, 18% hits; in the data active = activation above about 12%;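 note: 0% = vehicle wells and 100% = saturating stimulus response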
TAAR1 ag counter: TAAR1 agonism, antagonist counter-screen; AID 651955; shares compounds with TAAR1 antagonist; 2,400 compounds, 2% hits; hTAAR1 cell line, fluorescence activation, agonist mode; activation, % at 3 µM; in the data active = activation above about 37%;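 note: CHO cells stably expressing TAAR1 with calcium dye readout; 0% = DMSO vehicle and 100% = full agonist response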
Numbers without * were called inactive; · = not tested or not shown.

SMILES | TAAR1 antagonist | TAAR1 agonist | CHO parental Ca | OX1R antag-1 | OX1R antag-2 | NTR1 agonist | nonsel antag count | TAAR1 ant conf | Ga16 nonsel ag | TAAR1 ag counter
COc1ccc(OC)c(NC(=O)c2cccc(N3C(=O)C4C5C=CC(C6CC56)C4C3=O)c2)c1 (stereo unspecified) | 75* | 11 | -7 | -31 | 9 | 4 | 46* | 62* | 13* | 10
CCOc1ccc(/C=C2\SC(=S)N(NS(=O)(=O)c3ccc(C)cc3)C2=O)cc1OC | 75* | 12 | -10 | -20 | 56 | 2 | 29* | 51* | 7 | 4
COc1cccc(N2CCN(c3ncnc4c3cnn4-c3ccc(C)cc3C)CC2)c1 | 96* | 4 | 42* | 39 | 43* | 22 | 48* | 65* | 9 | 5
CC(=O)N1CCN(C(=O)c2cc(-c3cccc4ccccc34)nc3ccccc23)CC1 | 67* | 12 | -18 | -31 | 5 | 2 | 33* | 48 | 9 | 10
CC(C)CCNC(=O)C(c1ccc(O)cc1)N(Cc1cccs1)C(=O)C1COc2ccccc2O1 (stereo unspecified) | 57* | 5 | -20 | -11 | 20 | 5 | 27* | 54* | 4 | 1
O=C(Nc1nc(-c2ccc3ccccc3c2)cs1)C1CCN(S(=O)(=O)c2cccs2)CC1 | 104* | 0 | -11 | -15 | 15 | 0 | 15 | 3 | 3 | 4
COc1ccc(NC(=O)CN(C)C(=O)c2ccc(S(=O)(=O)Nc3ccccc3C)cc2)cc1 | -12 | 2 | · | · | · | 0 | · | · | · | ·
CNC(=O)Nc1cccc2cccnc12 | -12 | 3 | -11 | -3 | 11 | 1 | · | · | · | ·
CCOc1ccc(-c2c(C)sc3nc[nH]c(=O)c23)cc1 | 76* | 14 | -1 | -10 | 15 | 0 | 26* | 47 | 8 | 7
CCC(O)(CC)C(=O)N=Nc1c(O)[nH]c2ccccc12 | 2 | 1 | -13 | -2 | 23 | 1 | · | · | · | ·
COc1cc(/C=C/C(=O)O)cc2c1OCCO2 | -17 | 2 | 1 | -19 | 9 | 1 | · | · | · | ·
Cc1ccc(CNC(=O)[C@@H](Cc2ccccc2)NC(=O)[C@H]2O[C@@H](n3ccc(N)nc3=O)[C@H](O)[C@@H]2O)o1 | -3 | 1 | · | · | · | · | · | · | · | ·
Cc1ccc(CN2CCC=CS2(=O)=O)cc1 | 1 | 1 | · | · | · | · | · | · | · | ·
CCOc1ccccc1N1CCN(C(=O)c2cc(S(=O)(=O)N(C)C)ccc2N2CCCC2)CC1 | 57* | 19 | -13 | -27 | -1 | -1 | 20 | 47 | 9 | 9
Cc1ccccc1-c1nc(C(=O)NCC2CCCO2)cc2c1[nH]c1ccccc12 (stereo unspecified) | 55* | 0 | -23 | -30 | 14 | 4 | 28* | 37 | 5 | 0
CNc1ccccc1C(=O)OCC(=O)c1ccccc1 | · | · | -15 | -33 | 27 | 0 | · | · | · | ·
O=C(Nc1nc(-c2cccs2)cs1)c1ccc(Cl)cc1 | -28 | 4 | -31 | -20 | 50 | 3 | · | · | · | ·
COc1ccc(/C=N/NS(=O)(=O)c2ccccc2)cc1OS(=O)(=O)c1ccccc1 | 1 | 10 | -6 | 2 | 10 | 0 | · | · | · | ·
Cc1ccc(CNC(=O)CN(c2ccc(C(C)C)cc2)S(=O)(=O)c2c(C)noc2C)cc1 | -46 | -1 | -24 | -24 | 13 | 7 | · | · | · | ·
COC(=O)C1=C(C)N(Cc2cccc(C(F)(F)F)c2)C(=NCc2ccc(C(F)(F)F)cc2)NC1c1cccc(F)c1 (stereo unspecified) | 14 | 14 | · | · | · | · | · | · | · | ·
COc1ccc(OC)c(NC(=O)C2(C)CCN2Cc2cccc(OC)c2F)c1 (stereo unspecified) | 51* | -1 | · | · | · | · | 15 | 30 | 1 | -1
COc1cc(-c2[nH]nc3c2C(c2ccoc2)C(C#N)=C(N)O3)cc(OC)c1OC (stereo unspecified) | 74* | 27 | -16 | -7 | 16 | 2 | 34* | 57* | 9 | 11
Cc1ccccc1C(=O)Oc1ccc(Sc2ccc(O)cc2)cc1 | 61* | 10 | -17 | 4 | 24 | 8 | 18 | 15 | -1 | 0
COc1ccc(NC(=O)c2cc(CC(C)C)nc3ccccc23)cc1 | 19 | 0 | -17 | -31 | -1 | 3 | · | · | · | ·
Cc1ccc(CSC2=NCCN2C(=O)c2ccc(S(=O)(=O)N(C)C)cc2)cc1 | 7 | 4 | -8 | -11 | 11 | 1 | · | · | · | ·
SMILES | TAAR1 antagonist | TAAR1 agonist | CHO parental Ca | OX1R antag-1 | OX1R antag-2 | NTR1 agonist | nonsel antag count | TAAR1 ant conf | Ga16 nonsel ag | TAAR1 ag counter
N#CCN1C(=O)NC2(CCCc3sccc32)C1=O (stereo unspecified) | 14 | -1 | 1 | -3 | 6 | -1 | · | · | · | ·
CCCCCCCCN1C(=O)[C@@H](CC(=O)N2CCN(C(=O)C3CC3)CC2)C[C@@]2(C(=O)OC)C1=C[C@H](C1CCCC1)O[C@@H]2C | -21 | -2 | · | · | · | · | · | · | · | ·
CC1(C)C(=O)N(CCN2CCC(C(=O)c3ccc(F)cc3)CC2)c2ccccc21 | 87* | 13 | -14 | -17 | 19 | -1 | 37* | 56* | 12* | 10
Cc1ccc(S(=O)(=O)/N=C2\C=C(NS(=O)(=O)c3ccccc3)C(=O)c3ccccc32)c(C)c1 | 0 | 3 | · | · | · | · | · | · | · | ·
Cc1ccc(/C=C(/NC(=O)c2ccccc2)C(=O)NCCc2c[nH]c3ccccc23)o1 | 58* | 17 | -16 | 4 | 41 | 2 | 25* | 42 | 8 | 8
COc1cccc(/C=C/C(=O)c2cccc([N+](=O)[O-])c2)c1 | 7 | -1 | -8 | -16 | 2 | 18 | · | · | · | ·
O=C(c1ccc(CS(=O)Cc2ccc(Cl)cc2)o1)N1CCN(c2ccc(F)cc2)CC1 (stereo unspecified) | 72* | 24 | -8 | -30 | 7 | 1 | 15 | 11 | 4 | 5
COCCOc1cc(Nc2nnc(C(F)(F)F)s2)c(Cl)cc1Cl | 5 | 7 | 3 | -24 | 21 | 4 | · | · | · | ·
CC1CCN(CCCNC(=O)C2CCC(CNS(=O)(=O)c3ccccc3)CC2)CC1 (stereo unspecified) | -9 | 0 | -10 | -1 | 0 | -1 | · | · | · | ·
O=C(O)/C(=C\c1ccccc1)c1ccc2ccccc2c1 | -41 | 4 | -11 | -6 | 11 | 0 | · | · | · | ·
CCOC(=O)C1=C(C(=O)OCC)C2N(Cc3ccc(C#N)cc3)c3ccccc3[C@@]23C[C@@H](C(=O)OC)N(S(=O)(=O)c2ccccc2C)C3=N1 (stereo partly specified) | -10 | 1 | · | · | · | · | · | · | · | ·
